# Screens deposited in PubChem by Johns Hopkins Ion Channel Center.
# Most compounds without a hit are left out; they make up all but 2.9% or so of the library.
# TRPC4 PAM: allosterically enhances the mouse TRPC4 cation channel. B-score at 10 µM. HEK293 TRPC4beta/mu-opioid, DAMGO EC20, Fluo-4 Ca2+ flux; stronger effect = higher value. Q9QUQ5. 310,000 compounds, 0.42% hits;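 active means B-score of calcium response area above 5 SD of library B-scores, with initial fluorescence ratio within 5 SD of library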
# TRPC4 act: TRPC4 (mouse) channel activation; HEK293 TRPC4beta/mu-opioid, Fluo4 calcium fluorescence; stronger effect = higher value; B-score at 10 µM; 310,000 compounds, 0.49% hits;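 active means B-score above 5 SD of library B-scores, and initial fluorescence ratio not above library mean plus 5 SD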;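 further: positive B-score marks a calcium rise read as TRPC4 activation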
#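 Assay system – TRPC4beta and mu-opioid receptor HEK293 stable cells · Measured by – Fluo4 fluorescence, kinetic · Schedule – dye loading 45 min room temperature, 110 s kinetic read · Read-out – B-scored integrated calcium fluorescence ratio · Controls – buffer and maximal DAMGO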
# Kir21 block: inhibitors of mouse Kir2.1 inward-rectifier potassium channel | P35561 | HEK293-Kir2.1, FluxOR thallium flux fluorescence; stronger effect = lower value | B-score at 10 µM | 310,000 compounds, 0.85% hits | AID 1672;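 active means fluorescence ratio B-score at or below minus 3 SD of library scores, with starting-brightness B-score within 2 SD, cut at about -4.2 in these data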;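 further: channel flux triggered by added potassium and thallium sulfate stimulus; B-score of peak minus minimum fluorescence over baseline after thallium stimulus; more negative B-score means stronger Kir2.1 block with less thallium influx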
# TRPC6 inhibitor: mouse TRPC6 channel inhibition; HEK293-TRPC6, membrane potential dye, ACh-evoked depolarization; stronger effect = lower value; B-score at 10 µM; 310,000 compounds, 1.1% hits;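 active means B-score under library mean minus 3 SD, initial fluorescence not abnormally high, positive integrated signal ratio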;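 further: B-score derived from integrated fluorescence ratio over the kinetic read; more negative B-score means stronger inhibition of depolarization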
# Target sequence (Q61143 whole entry, looked up): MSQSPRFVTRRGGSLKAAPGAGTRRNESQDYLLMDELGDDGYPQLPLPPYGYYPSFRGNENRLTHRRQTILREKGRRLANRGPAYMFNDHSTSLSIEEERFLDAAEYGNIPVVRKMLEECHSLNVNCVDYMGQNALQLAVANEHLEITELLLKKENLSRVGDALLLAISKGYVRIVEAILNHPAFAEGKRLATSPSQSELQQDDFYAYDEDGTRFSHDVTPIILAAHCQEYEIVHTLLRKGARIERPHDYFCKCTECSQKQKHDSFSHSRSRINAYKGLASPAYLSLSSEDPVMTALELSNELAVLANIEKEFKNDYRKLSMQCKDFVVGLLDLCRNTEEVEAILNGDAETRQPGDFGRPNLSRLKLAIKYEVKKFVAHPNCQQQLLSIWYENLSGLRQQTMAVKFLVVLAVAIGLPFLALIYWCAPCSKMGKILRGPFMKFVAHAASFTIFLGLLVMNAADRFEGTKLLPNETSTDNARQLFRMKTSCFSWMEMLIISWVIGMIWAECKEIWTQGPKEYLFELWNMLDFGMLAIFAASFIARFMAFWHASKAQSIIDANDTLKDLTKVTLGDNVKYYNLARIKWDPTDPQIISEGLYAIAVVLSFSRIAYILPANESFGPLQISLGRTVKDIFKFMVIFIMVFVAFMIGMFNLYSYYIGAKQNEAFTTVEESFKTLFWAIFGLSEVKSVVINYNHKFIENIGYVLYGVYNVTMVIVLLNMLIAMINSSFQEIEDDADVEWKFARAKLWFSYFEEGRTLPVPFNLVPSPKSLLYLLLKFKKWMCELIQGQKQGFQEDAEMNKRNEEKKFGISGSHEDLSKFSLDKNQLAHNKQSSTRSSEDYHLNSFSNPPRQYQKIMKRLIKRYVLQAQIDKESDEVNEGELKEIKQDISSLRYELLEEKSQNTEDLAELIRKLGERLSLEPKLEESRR
# TRPC4 inh: blocks the mouse TRPC4 cation channel. 300,000 compounds, 0.39% hits. B-score at 10 µM. HEK293 TRPC4beta/mu-opioid, DAMGO-evoked Fluo4 calcium flux; stronger effect = lower value. Q9QUQ5;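 active means B-score over 3 SD under the library average, no early fluorescence shift, positive overall ratio signal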
#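 System: stable TRPC4beta/mu-opioid receptor HEK293 cells; Dosing: single-point compound dosing; Measured by: Fluo4 Ca2+ flux fluorescence; Read-out basis: per-well B score of integrated baseline-normalized Fluo4 ratio.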
# TRPC6 activator: activators of mouse TRPC6 channel; Q61143; HEK293-TRPC6 membrane potential dye fluorescence; stronger effect = higher value; B-score at 10 µM; 310,000 compounds, 0.13% hits;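 active means B-score of the integrated fluorescence ratio above library mean plus 3 SD, and starting fluorescence ratio within library mean plus 5 SD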;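 further: higher score means more depolarization so channel activation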
# Numbers stand for hits; . = inactive.
SMILES,TRPC4 PAM,TRPC4 act,Kir21 block,TRPC6 inhibitor,TRPC4 inh,TRPC6 activator
Cc1ccc(-c2nc(C#N)c(N3CCC(C(N)=O)CC3)o2)cc1,.,.,.,.,.,.
Cc1ccc(NC(=O)Nc2ncnc3nc[nH]c23)cc1,.,.,.,.,.,.
O=C(NCCS(=O)(=O)NCC1CCCO1)c1ccccc1 (stereo not given),.,.,.,.,.,.
COc1ccc(C(C)=O)cc1CSc1nncn1C,.,.,.,.,.,.
COc1ccc(Sc2ccccc2CN(C)C)cc1OC,.,.,.,.,.,.
CCCc1cc(=O)[nH]c(SCC(=O)c2cc(C)n(-c3c(C)n(C)n(-c4ccccc4)c3=O)c2C)n1,.,.,.,.,.,.
Cc1cccc(NC(=O)CSCC(=O)N(C)Cc2c(F)cccc2Cl)c1,.,.,.,.,.,.
CC(C)Cn1c(O)c(N=NC(=O)c2cccc(S(=O)(=O)N3CCCCC3)c2)c2ccccc21,17,.,.,.,.,.
CC1(C)CC(=O)C(C(C2=C(O)CC(C)(C)CC2=O)c2ccc(Br)s2)C(=O)C1 (stereo not given),10,.,-7.4,.,.,.
Cc1cc(C)n2[nH]c(=O)c(N=Nc3cccc(C(F)(F)F)c3)c2n1,.,.,.,.,.,.
Fc1ccccc1N1CCN(CC2CCCCC2)CC1,.,.,.,.,.,.
CCOc1ccccc1CN1CCNC(=O)C1CC(=O)NCCc1ccccn1 (stereo not given),.,88,.,.,.,.
CCC(C(=O)OCC(=O)Nc1c(Cl)cccc1Cl)c1ccccc1 (stereo not given),.,.,-6.89,.,.,.
CCCCC(C(=O)OCC)C(N)Cc1ccc(F)cc1 (stereo not given),.,.,-4.7,.,.,.
CSCCC(NC(=O)c1ccccc1Cl)C(=O)N1CCN(C(c2ccccc2)c2ccccc2)CC1 (stereo not given),.,.,-4.71,.,.,.
CSc1sc(C(=O)NNC(C)=O)c2c1C=CCC2,.,.,.,.,.,.
COc1ccc(S(=O)(=O)N2CCc3ccccc3C2)cc1C(=O)O,.,.,.,.,.,.
Cc1ccc(NC(=S)NCCc2ccccc2)c(C)c1,.,.,-5.1,.,.,.
Cc1cccc(OCC(=O)N2CCCc3ccccc32)c1,.,.,.,.,.,.
CNC(=O)C(=O)NCCCN1CCOCC1,.,.,.,.,.,.
CCc1ccc(CN2CCCC(C(=O)Nc3ccccc3-c3ccc(OC)cc3)C2)o1 (stereo not given),.,.,-5.9,.,.,.
O=C(O)c1ccc(N/N=C/c2ccc(OC(=O)c3cccc(Cl)c3)cc2)cc1,.,.,.,.,.,.
O=C(CN1CCCCCC1)Nc1ccccc1Oc1ccccc1,.,.,.,.,-6,.
O=C(CCCc1nc(-c2ccc(Cl)cc2)no1)NC1CCCC1,.,.,-4.3,.,.,.
CC1(C(=O)OCC(=O)NNC(=O)COc2ccc(Cl)cc2)CC1(Cl)Cl (stereo not given),.,.,.,.,.,.
SMILES,TRPC4 PAM,TRPC4 act,Kir21 block,TRPC6 inhibitor,TRPC4 inh,TRPC6 activator
O=C(NCCc1ccccc1)c1cnc2ccccc2n1,16,.,.,.,.,.
COC(=O)CSc1nn(-c2ccc(F)cc2)c(=S)s1,.,.,.,.,-5,.
CCOc1ccccc1CN1CCN(Cc2cccc3nonc23)CC1CCO (stereo not given),.,.,.,.,-6,.
CC(C)(C)SC(C(=O)N1CCOCC1)c1ccc(Br)cc1 (stereo not given),.,.,.,.,.,.
Cc1cnc(NC(=O)Nc2ccc(OCc3ccccc3)cc2)c(Br)c1,.,.,.,.,.,.
COc1ccc(C(CNC(=O)c2oc3ccc(Cl)cc3c2C)N2CCCCC2)cc1 (stereo not given),.,.,.,.,-5,.
CS(=O)(=O)c1ccc(C(=O)OCC(=O)N(CCc2ccccc2)Cc2ccccc2)cc1,.,.,.,.,.,.
C=CCNC(=S)N/N=C/c1ccc(C(C)(C)C)cc1,.,.,.,.,-6,.
CC1CCCCN1C(=O)C1CCN(S(=O)(=O)c2ccc(-n3cnnn3)cc2)CC1 (stereo not given),.,.,.,.,.,.
O=[N+]([O-])/C=C/c1c(OCc2ccccc2)ccc2ccccc12,.,.,-7.86,.,.,.
